Only some compounds are listed: those with a hit (about 3% of all), similar ones and a draw of the others.
UBC13 inh: UBC13 polyubiquitin chain formation inhibitors, primary screen, biochemical, TR-FRET, uHTS | Ubiquitin-conjugating enzyme E2 N (Homo sapiens), P61088 | inhibition, % at 20 µM | hit rate 0.47% among 330,000; in the data active = inhibition above about 45%, passing the limit was not always enough; inconclusive = no clear call, values can overlap the other calls
SENP8 block-1: SENP8 protease inhibitors, primary screen, biochemical, luminescence; purified SENP8, Z-RLRGG-aminoluciferin cleavage; inhibition, % at 10 µM; hit rate 1.2% among 330,000; in the data active = inhibition above about 50%
Target sequence (Q96LD8 whole entry, looked up): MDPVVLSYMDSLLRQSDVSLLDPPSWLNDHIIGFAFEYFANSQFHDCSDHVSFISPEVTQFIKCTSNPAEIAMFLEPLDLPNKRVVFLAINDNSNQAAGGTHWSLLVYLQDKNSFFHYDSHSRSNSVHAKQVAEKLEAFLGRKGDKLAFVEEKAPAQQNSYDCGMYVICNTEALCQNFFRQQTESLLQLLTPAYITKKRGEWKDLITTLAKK
SENP6 block: SENP6 protease inhibitors, primary screen, biochemical, luminescence, uHTS | Sentrin-specific protease 6 (Homo sapiens), Q9GZR1 | Recombinant SENP6 catalytic domain, aminoluciferin luminescence | inhibition, % at 10 µM | hit rate 1.8% among 330,000 | AID 2599, 2010;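 active = inhibition above about 50% at the single tested dose, limit read from the data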;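 also: plate controls were DMSO wells with enzyme for no effect and DMSO wells lacking enzyme for full effect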
Apaf1 inhib: inhibitors of human Apaf-1 apoptosome, primary screen, biochemical, DEVD-Rh110 fluorescence, uHTS; inhibition, % at 20 µM; Apoptotic protease-activating factor 1 (Homo sapiens), O14727; hit rate 0.71% among 330,000; reconstituted apoptosome caspase-3 activity; active = inhibition of at least 40% at 20 µM;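 also: plate controls were DMSO wells for no effect and DEVD-CHO caspase inhibitor wells for full effect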
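System: Apoptosome proteins | Medium: Hepes pH 7.5 with detergent and BSA | Also added: Cytochrome c trigger plus (Z-DEVD)2-Rh110 caspase-3 substrate | Incubation: 30 min compound preincubation, 50 min activation, room temperature | Detection: Rhodamine 110 fluorescence at Ex 480/Em 540 nm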
SENP8 block-2: human SENP8 protease inhibitors, primary screen, biochemical, fluorescence, Nedd8 protein substrate, uHTS | Sentrin-specific protease 8 (Homo sapiens), Q96LD8 | recombinant SENP8 | inhibition, % at 20 µM | hit rate 0.64% among 360,000 | AID 602440, 2012; in the data active = inhibition mostly above about 40%, no sharp cut-off; inactive = mostly below about 27%
SENP7 block: SENP7 protease inhibitors, primary screen, biochemical, luminescence, uHTS; inhibition, % at 5 µM; Sentrin-specific protease 7 (Homo sapiens), Q9BQF6; hit rate 1.5% among 330,000; recombinant SENP7, Z-RLRGG-aminoluciferin luminescence, 40 min;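 active = inhibition above about 50% at the single test dose, limit read from the data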;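 also: plate controls were DMSO with enzyme for no effect and no enzyme buffer wells for full effect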
Target sequence (Q9BQF6 706-1050 limits assumed): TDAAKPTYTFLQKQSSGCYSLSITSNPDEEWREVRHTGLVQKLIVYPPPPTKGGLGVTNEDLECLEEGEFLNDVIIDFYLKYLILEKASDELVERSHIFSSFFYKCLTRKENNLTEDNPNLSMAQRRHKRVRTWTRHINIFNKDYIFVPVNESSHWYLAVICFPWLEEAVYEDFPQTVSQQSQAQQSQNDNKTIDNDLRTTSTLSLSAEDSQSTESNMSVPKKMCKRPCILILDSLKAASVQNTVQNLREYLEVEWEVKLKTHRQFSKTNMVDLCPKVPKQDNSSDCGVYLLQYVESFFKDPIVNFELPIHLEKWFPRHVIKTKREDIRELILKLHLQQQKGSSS
SENP8 confirm: SENP8 protease inhibitors, retest, confirmation, biochemical, luminescence, single concentration. shares compounds with SENP7 block. Recombinant SENP8, Z-RLRGG-aminoluciferin luminescence, 60 min. inhibition, % at 12.5 µM. hit rate 40% among 6,200. AID 488912, 2010;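 active = mean inhibition across replicates above about 50%, limit read from the data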
SENP6 conf: SENP6 protease inhibitors, confirmation, biochemical, luminescence, single concentration; hit rate 58% among 6,200; inhibition, % at 12.5 µM; shares compounds with SENP7 block; recombinant SENP6, Z-RLRGG-aminoluciferin luminescence
SENP7 confirm: SENP7 protease inhibitors, retest, confirmation, biochemical, luminescence, single concentration; hit rate 69% among 6,200; inhibition, % at 12.5 µM; recombinant SENP7, Z-RLRGG-aminoluciferin luminescence, 40 min; shares compounds with SENP7 block
Casp3 select: caspase-3 protease inhibitors, confirmation, selectivity assay for SENP inhibitor project, biochemical, single concentration; shares compounds with SENP7 block; purified caspase-3, Z-DEVD-aminoluciferin luminescence, 60 min; inhibition, % at 12.5 µM; hit rate 60% among 6,200; AID 488918, 2010;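 active = mean inhibition above about 50%, limit read from the data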;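 also: plate controls were enzyme with DMSO for no effect and wells without caspase-3 for full effect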
SENP luc ctr: luminescence interference (SENP counter-screen); hit rate 39% among 6,200; Pre-incubated SENP8/Z-RLRGG-aminoluciferin, luciferase luminescence interference; inhibition, % at 12.5 µM; shares compounds with SENP7 block;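 active = mean inhibition above about 50% when retested at one dose, limit read from the data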;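 also: plate controls were DMSO wells with completed reaction for no effect and substrate without enzyme for full effect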
Active calls of the source: *; ? = inconclusive; / = no result shown.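 The calls were made as follows, unless noted: active = mean inhibition above about 50% in the one-dose retest (limit read from the data); inactive = the rest.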

SMILES | UBC13 inh | SENP8 block-1 | SENP6 block | Apaf1 inhib | SENP8 block-2 | SENP7 block | SENP8 confirm | SENP6 conf | SENP7 confirm | Casp3 select | SENP luc ctr
CCN1CCN(C(=O)CSc2cc(=O)n(C)c3ccccc23)CC1 | 22 | -1 | -15 | -8 | -13 | 90* | 8 | 5 | 4 | 0 | 1
CCOC(=O)c1nnn(-c2ccc(OC)cc2)c1N | 1 | 3 | -7 | 1 | 25 | 7 | / | / | / | / | /
O=c1[nH]c(-c2ccccc2)ncc1OCc1ccccc1 | / | / | / | / | 5 | / | / | / | / | / | /
Cn1nc([N+](=O)[O-])nc1Sc1ccc(Cl)cc1 | -10 | -11 | -1 | -1 | 6 | -5 | / | / | / | / | /
CCc1ccc(N2C(=O)C(Cl)=C(N3CCCCCC3)C2=O)cc1 | 3 | -3 | 21 | 18 | 21 | 4 | / | / | / | / | /
Brc1ccc(/C=N/Nc2ccccn2)cc1 | 1 | 33 | 1 | 5 | 24 | 65* | -4 | 43 | 86* | 40 | 1
CC1(C(=O)NCc2ccccc2)CCC(=O)N1CCCn1ccnc1 (stereo not given) | / | / | / | / | 18 | / | / | / | / | / | /
NC(=O)c1nsc(C(=O)N(c2ccccc2)C(C(=O)NCC2CCCO2)c2cccs2)c1N (stereo not given) | 40 | 8 | -2 | -11 | -430 | 1 | / | / | / | / | /
COc1cc(C(C#N)N2N=C(c3ccccc3)CC2c2ccccc2)ccc1O (stereo not given) | -5 | 21 | 66* | 8 | 22 | 78* | -4 | -2 | 4 | 10 | 9
Cc1cc(C)cc(CC(=O)N2CCC2(C)C(=O)NS(=O)(=O)c2cc(C)ccc2F)c1 (stereo not given) | / | / | / | / | 19 | / | / | / | / | / | /
CCCOc1ccc(C(=O)Nc2cccnc2)cc1 | -5 | 37 | 70* | 3 | 0 | 69* | 54* | 52* | 86* | 83* | 69*
Cc1cccc(CSc2cn(CC(=O)N3CCOCC3)c3ccccc23)c1 | 9 | 72* | 65* | -1 | 19 | 74* | 87* | 87* | 96* | 70* | 59*
O=C(O)c1cc([N+](=O)[O-])ccc1NCCCc1ccccc1 | -2 | 68* | 74* | 0 | 7 | -1 | 75* | 69* | 73* | 52* | 71*
Cc1cccc(C)c1NC(=O)C(CCc1ccccc1)n1c(=O)c(-c2ccccc2)nc2ccccc21 (stereo not given) | / | / | / | / | -324 | / | / | / | / | / | /
Cc1cccc(COC[C@H](Cc2ccccc2)N2CCN(C(=O)c3ccc(Cl)c(Cl)c3)CCC2=O)c1 | / | / | / | / | 15 | / | / | / | / | / | /
c1cnc2nc3c4ccccc4c4ccccc4c3nc2c1 | / | / | / | / | -151 | / | / | / | / | / | /
O=C(NCc1ccc(Cl)nc1)c1csc([C@@H]2C[C@H](O)[C@@H](CO)O2)n1 | / | / | / | / | 9 | / | / | / | / | / | /
C#CCOCCOCCOCCNc1nc(N2CCN(C(=O)[C@H](CCC(=O)O)n3cc(C(N)Cc4ccc(O)cc4)nn3)CC2)nc(N2CCN(C(=O)[C@H](Cc3cc4ccccc4[nH]3)n3cc(C(N)[C@H](C)CC)nn3)CC2)n1 (stereo not given in full) | 13 | -1 | -2 | 7 | -22 | -8 | / | / | / | / | /
c1ccc(CSc2ccc(-c3ccco3)nn2)cc1 | -7 | 19 | 60* | 5 | -3 | 18 | 21 | 54* | 79* | 52* | 10
O=C(O)c1cc(N=Cc2c(O)c3ccccc3oc2=O)ccc1O | 14 | 74* | 94* | 6 | -282 | 91* | 93* | 86* | 101* | 38 | 95*
Cn1cccc1/C=N/NC(=O)c1cc2ccccc2cc1O | -1 | 49 | 59* | 11 | -207 | 48 | 56* | 54* | 84* | 68* | 2
S=C(Nc1ccc(-c2nc3ccccc3[nH]2)cc1)Nc1cccnc1 | -11 | 23 | 65* | 10 | -304 | 41 | 17 | 9 | 34 | 45 | 23
COc1ccc(CN2CCC[C@]3(N[C@H](c4ccc(C(F)(F)F)cc4)[C@@H]4C(=O)N(C)C(=O)[C@@H]43)C2=O)cc1 | / | / | / | / | -28 | / | / | / | / | / | /
COc1cc(NC(=O)Nc2nnc([C@H]3C[C@H](O)[C@@H](CO)O3)s2)cc(OC)c1OC | / | / | / | / | 6 | / | / | / | / | / | /
Cn1c(/C(C#N)=C/c2ccc(O)cc2)nc2ccccc21 | -7 | 23 | 53* | -4 | -411 | 12 | 50* | 41 | 65* | / | 16
SMILES | UBC13 inh | SENP8 block-1 | SENP6 block | Apaf1 inhib | SENP8 block-2 | SENP7 block | SENP8 confirm | SENP6 conf | SENP7 confirm | Casp3 select | SENP luc ctr
CCOC(=O)NC(=O)/C(N=Nc1cccc(C(F)(F)F)c1)=C(\C)O | -7 | -8 | -11 | 2 | 14 | -2 | / | / | / | / | /
CCc1ccc(/C=N/NC(=O)c2ccccn2)cc1 | -10 | 79* | 83* | -3 | -3 | 83* | 87* | 87* | 98* | 94* | 86*
COc1cc(NC(=O)c2ccc(N3CCCC3=O)cc2)cc(OC)c1 | 8 | 60* | 70* | 2 | 25 | 72* | 46 | 61* | 73* | 84* | 56*
CC(=O)NC1(C)CCC2CC1C(C)=NC2(C)C (stereo not given) | / | / | / | / | -1 | / | / | / | / | / | /
CC(C)CSC1=NSC2=NC(=O)/C(=C\c3cccs3)C(=N)N12 | -15 | 34 | 68* | -39 | 10 | 11 | 51* | 53* | 48 | 28 | 39
Nc1ccc2nc(-c3ccc(N)c(Cl)c3)[nH]c2c1 | -35 | 35 | 60* | -22 | -449 | 34 | 62* | 59* | 81* | 78* | 63*
Cc1nc2cc(-c3ccc(F)cc3)[nH]n2c(=O)c1C | 8 | 4 | 19 | -2 | -86 | 8 | / | / | / | / | /
CCC(=O)NC(=S)Nc1ccc(-c2nc3ccc(C)cc3s2)cc1 | 2 | 8 | -4 | 4 | -203 | 14 | / | / | / | / | /
Cc1csc(NC(=O)c2cc3c(s2)CCC3)n1 | 4 | 82* | 90* | 11 | -78 | 87* | 89* | 88* | 99* | 89* | 91*
Cc1ccc(-c2nc3ccccc3n2C)o1 | -6 | 79* | 70* | 6 | -151 | 83* | 91* | 91* | 98* | 95* | 90*

Compound activity deposited in PubChem BioAssay by Sanford-Burnham Center for Chemical Genomics.
